# This is a sample that favours compounds with a hit; in the whole collection about 2.1% have one here.
# Xi reactivation: activators of inactive X chromosome reactivation, primary screen, imaging, XiGFP fibroblasts, GFP high-content imaging, set 2; XiGFP mouse fibroblasts, % GFP-positive cells imaging, 3 d; cells co-treated with 5-aza-dC sensitizer; scaled so ellipticine positive control = 100%; 360,000 compounds, 0.055% hits; activation, % at 7.58 µM;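 active = mean normalized replicate activation at least 10% and every replicate at or above 10%; inconclusive = only one of the two criteria met; inactive = mean below 10% and not all replicates reach 10%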;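 note: 0% = median of on-plate neutral control wells and 100% = ellipticine 6 µM median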
#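 Schedule: 3 d treatment, 15 min room-temperature fixation; system: 68-5-11 XiGFP fibroblast line; buffer or medium: DMEM plus 5-aza-dC sensitizer; control set: ellipticine 6 µM positive control; compound: one concentration, pinned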
# AF4-AF9 inh: inhibitors of AF4 peptide binding to AF9, primary screen, biochemical, AlphaScreen, biotin-AF4 peptide, FLAG-AF9, single point | AID 651704, 2012 | inhibition, % at 10 µM | 350,000 compounds, 0.47% hits;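 active = every replicate reaching a set inhibition limit, whatever the replicate mean, cut at about 25% in these data; inconclusive = mean inhibition reaches that limit but some replicates miss it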;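 note: 0% = plate neutral control median and 100% = total signal loss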
# Target sequence (P42568 whole entry, looked up): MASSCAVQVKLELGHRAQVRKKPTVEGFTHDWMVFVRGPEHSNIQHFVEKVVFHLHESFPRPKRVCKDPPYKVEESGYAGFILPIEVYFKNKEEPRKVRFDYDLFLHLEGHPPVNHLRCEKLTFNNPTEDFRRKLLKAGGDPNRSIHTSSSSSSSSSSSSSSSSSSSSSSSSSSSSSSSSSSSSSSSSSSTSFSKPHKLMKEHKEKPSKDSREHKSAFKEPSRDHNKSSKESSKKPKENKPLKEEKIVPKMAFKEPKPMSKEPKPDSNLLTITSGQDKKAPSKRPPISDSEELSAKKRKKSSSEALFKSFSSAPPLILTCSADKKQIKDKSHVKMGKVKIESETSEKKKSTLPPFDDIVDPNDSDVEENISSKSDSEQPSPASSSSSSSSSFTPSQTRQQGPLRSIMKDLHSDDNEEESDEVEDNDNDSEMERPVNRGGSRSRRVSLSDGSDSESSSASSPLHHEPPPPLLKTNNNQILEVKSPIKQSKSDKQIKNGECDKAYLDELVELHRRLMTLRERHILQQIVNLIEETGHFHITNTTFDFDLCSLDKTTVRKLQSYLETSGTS
# PGC1a acetyl inh: inhibitors of PGC1a acetylation signal, primary screen, cell-based, U2OS, AlphaScreen, inhibitor mode; AID 651687, 2012; inhibition, % at 15.6 µM; AlphaScreen anti-acetyl-lysine; with virally co-expressed GCN5 acetyltransferase; 350,000 compounds, 0.17% hits;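 active = every replicate shows inhibition of at least 40%; inconclusive = mean inhibition at least 40% but some replicate below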;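 note: 0% = neutral control wells and 100% = positive control wells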
# EWS-Fli inh: EWS/Fli-driven NR0B1 reporter inhibitors, primary screen, A673 cells, NR0B1 luciferase, luminescence, MLPCN library | AID 651661, 2012 | 350,000 compounds, 0.67% hits | viability-normalised | inhibition, % at 12.6 µM;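 active = mean inhibition of at least 50% after viability correction, with every replicate also passing that limit; inconclusive = mean reaches 50% but only one of two replicates passes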;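 note: firefly luciferase signal divided by Alamar Blue viability fluorescence both relative to DMSO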
# INS-1E GSIS act: GLuc luminescence reporter in INS-1E cells, primary screen for activators of glucose-dependent secretion of insulin. 370,000 compounds, 0.61% hits. AID 743287, 2014. INS-1E GLuc reporter insulin secretion, 2-3 h. activation, % at 16.6 µM;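 active = lowest replicate activation of at least 40%, so every replicate reaches that level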;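 note: 0% = median of neutral control wells and 100% = median of IBMX positive control wells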
# PAX8 inh HTS: inhibitors of PAX8-driven TPO luciferase reporter, primary screen, RMG-I cells, single concentration; SteadyGlo, 24 h; inhibition, % at 12.6 µM; 360,000 compounds, 1.2% hits; AID 652154, 2013;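 active = mean replicate inhibition at least 60% with every replicate also reaching 60%; inconclusive = only one of the two criteria is met; inactive = mean below 60% and not all replicates reaching 60%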;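 note: luciferase light reporting Pax8 driven TPO promoter activity; plate controls were median of neutral control wells for no effect and mitoxantrone controls for full effect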
# The depositor's hits bear a star; ? = inconclusive; . = no result given.
SMILES,Xi reactivation,AF4-AF9 inh,PGC1a acetyl inh,EWS-Fli inh,INS-1E GSIS act,PAX8 inh HTS
C[C@H](CO)N1C[C@H](C)[C@H](CN(C)Cc2ccc(Cl)c(Cl)c2)OCCCC[C@H](C)Oc2ccc(NC(=O)c3ccccc3)cc2C1=O,0.0,-1.5,-4.8,6.2,-12.8,6.9
O=C(Cc1ccccc1)Nc1cccc(N2C(=O)C=CC2=O)c1,2.5,5.4,.,17.0,59.2*,.
CN1C(=O)c2cc(NC(=O)c3ccc(F)c(F)c3)ccc2OC[C@@H]2O[C@H](CC(=O)N[C@H]3CCN(Cc4ccccc4)C3)CC[C@@H]21,0.2,8.4,.,4.7,-15.7,25.6
O=C(NCCOc1ccccc1)c1ccccc1Cl,0.0,-0.8,1.0,-31.9,13.6,-42.5
N#CC1=C(N)Oc2c(ccc3cccnc23)C1c1ccccc1 (centres undefined),0.3,5.7,11.3,58.8*,16.3,25.5
COc1ccc(-c2cn(CC[C@H]3CC[C@@H](NC(=O)Cc4ccccn4)[C@H](CO)O3)nn2)cc1,0.2,2.9,-12.1,-6.7,-5.2,76.6*
O=[N+]([O-])c1cccc(-c2nc3ccccc3s/c2=N/O)c1,0.0,7.0,.,11.5,81.9*,13.1
COc1cc(N2CCCC2)c(OC)cc1/C=C1/NC(=S)NC1=O,70.9*,.,.,.,-12.9,8.8
CC(C)C[C@H](NC(=O)c1nc[nH]c1C(=O)NC1CCN(C(=O)OC(C)(C)C)CC1)C(=O)OCc1ccccc1,0.0,8.7,-4.1,21.3,1.4,17.0
C=CCC[C@H](Cc1ccc(F)cc1)C(=O)OC[C@@H](NC(=O)[C@@H](CC=C)CC(=O)N[C@@H](CO)Cc1ccccc1)C(C)(C)C,0.0,-8.1,.,10.9,-48.9,108.0*
Cc1ccc(-c2cnc3c(c2)C(=O)N([C@H](C)CO)C[C@@H](C)[C@H](CN(C)C(=O)Cc2ccccc2)O3)cc1,0.0,0.8,-1.2,2.9,-18.3,.
CCn1cc(C(=O)NCc2ccco2)c(=O)c2cc(S(=O)(=O)N3CC(C)CC(C)C3)ccc21 (centres undefined),.,.,5.2,.,.,63.3*
C[C@H]1CN([C@@H](C)CO)C(=O)c2cc(NS(=O)(=O)c3ccccc3)ccc2O[C@@H]1CN(C)Cc1ccc(Oc2ccccc2)cc1,-0.2,3.8,-1.2,-15.7,-7.0,92.2*
O=C1/C(=C/c2ccccc2)SC(=S)N1CC(=O)N1CCCCC1c1cccnc1 (centres undefined),0.1,3.3,.,.,18.7,90.3*
CCN(CC)CCNc1cc(C)nc2c1C(=O)C(=O)C=C2N1CCCCC1,0.8,-6.5,30.8,-17.2,-1.6,73.1*
C#CCOCCOCCOCCNc1nc(N2CCN(C(=O)[C@H](CCCCN)n3cc(CN)nn3)CC2)nc(N2CCN(C(=O)[C@H](CCC(=O)O)n3cc([C@@H](N)CCCCN)nn3)CC2)n1,-0.3,73.8*,.,3.7,15.7,-7.1
COc1ccc(NC(=O)Nc2cccc3c2O[C@H](CN(C)S(=O)(=O)c2ccc(F)cc2)[C@H](C)CN([C@@H](C)CO)C3=O)cc1,0.0,.,2.7,-23.2,-10.8,-13.9
CCCCC(=O)NC(c1ccc(Cl)cc1Cl)c1ccc2cccnc2c1O (centres undefined),0.2,-1.4,.,28.1,1.1,65.6*
CCCNC(=O)N[C@@H]1C=C[C@@H](CC(=O)NC2CCCCC2)O[C@@H]1CO,-0.5,-1.8,1.9,5.4,11.1,-0.6
Cn1c(CN2CCCC2)nc2cc(NS(=O)(=O)c3ccc(Cl)cc3)ccc21,.,.,-16.8,.,.,.
Cc1nc(N)c(C#N)c(-c2cccnc2)c1-c1ccccc1,0.0,-1.5,22.9,-11.8,41.4*,-60.5
CCCNC(=O)c1nnsc1S(=O)(=O)c1ccc(Cl)cc1,8.0,-5.7,-82.4,13.0,65.0*,112.0*
CN(Cc1ccccc1)C(=O)c1nc[nH]c1C(=O)N(C)Cc1ccccc1,-0.4,-0.6,-1.9,3.0,8.0,8.3
O=C(c1ccc2c(c1)OCO2)N1CCN(S(=O)(=O)c2ccccc2)CC1,0.3,1.5,-3.1,.,46.2*,.
CCOc1ccccc1NC(=O)CSc1ccc(-c2ccco2)nn1,-0.1,-4.1,-5.0,.,60.7*,3.6
SMILES,Xi reactivation,AF4-AF9 inh,PGC1a acetyl inh,EWS-Fli inh,INS-1E GSIS act,PAX8 inh HTS
Cn1c(NC(=O)C2CC2)cc(=O)n(C)c1=O,0.3,48.9*,-3.4,-0.4,15.0,-1.2
O=C1/C(=C\c2ccco2)SC(=S)N1c1ccc(O)cc1,0.2,15.0,.,-1.2,-0.3,90.9*
C[C@H]1CN([C@@H](C)CO)C(=O)c2cccc(NC(=O)Nc3ccc(F)cc3)c2O[C@H]1CN(C)S(=O)(=O)c1cccs1,0.1,1.9,13.9,-6.0,-1.7,2.0
O=C(CSc1nc2ccccc2c(=O)n1-c1ccccc1)NCc1ccc2c(c1)OCO2,.,.,-11.4,.,109.6*,.
Cc1noc(C)c1S(=O)(=O)Nc1ccc2c(c1)C(=O)N([C@H](C)CO)C[C@H](C)[C@@H](CN(C)Cc1ccccc1)O2,-0.1,1.3,.,-4.8,6.5,-6.7
Cc1ccccc1S(=O)(=O)N1CC[C@@H]2[C@@H](CO)Nc3ccc(-c4ccccc4F)cc3[C@@H]21,0.3,3.6,-9.7,4.9,-2.6,-4.2
N#Cc1ccc(/C=N/N=C(N)N)cc1,.,.,4.3,.,.,-7.1
Cc1noc(C)c1NC(=O)Nc1ccc2c(c1)C(=O)N([C@@H](C)CO)C[C@H](C)[C@@H](CN(C)C(=O)Nc1cccc3ccccc13)OCCCC[C@H](C)O2,0.4,.,-5.0,21.8,4.0,-3.8
C[C@@H]1CN([C@H](C)CO)C(=O)c2cc(NS(=O)(=O)c3cccs3)ccc2O[C@@H](C)CCCCO[C@@H]1CN(C)Cc1ccc(C(F)(F)F)cc1,-0.3,0.5,-7.6,-0.6,-13.6,93.7*
COc1ccccc1-n1c(-c2ccccc2)c[nH]c1=S,0.0,-5.9,9.0,0.1,2.6,0.1
COc1ccccc1N1CCN(Cc2cc3c(cc2Br)OCCO3)CC1,0.3,3.6,.,1.0,-3.0,-1.1
CCOC(=O)NC(=O)CSc1nnnn1-c1ccc(C)cc1,.,.,93.5*,.,.,-3.4
